Reference: ChEMBL document CHEMBL4261600 (Eur J Med Chem, 2018)

How the values were obtained:
[1] = target: Ephrin type-B receptor 1 (Homo sapiens) (UniProt P54762); assay: Binding affinity to wild-type human partial length EPHB1 (P589 to T911 residues) expressed in bacterial expression system assessed as remaining unbound target protein level at 1000 nM by Kinomescan method relative to control
A-431 = assay: Antiproliferative activity against human A431 cells after 72 hrs by Celltiter-Glo assay; format: functional; settings: A-431, 72 h
Procedure, shortened: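 Cells seeded at 3000/well in 96-well plates, exposed to serially diluted compound for 72 h at 37 °C, 5% CO2. Viability read by CellTiter-Glo luminescence and normalized to DMSO control. GI50 derived from curve fit, mean of three independent measurements. Culture media: DMEM/10% FBS for adherent lines; IMDM for MV4-11 and MEC-1/2; RPMI 1640 for suspension lines and CHL.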

[2] = target: Aurora kinase C (Homo sapiens) (UniProt Q9UQB9); assay: Binding affinity to wild-type human full length AURKC (M1 to S275 residues) expressed in bacterial expression system assessed as remaining unbound target protein level at 1000 nM by Kinomescan method relative to control
Procedure, shortened: (§1)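 Single-point competition binding screen across a panel of 468 kinases and mutants, with the inhibitor at 1 μM. Binding is read out as percent of a DMSO control, and targets below 1 percent control were classed as strong binders.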

[3] = target: Wee1-like protein kinase 2 (Homo sapiens) (UniProt P0C1S8); assay: Binding affinity to wild-type human partial length WEE2 (M204 to K492 residues) expressed in bacterial expression system assessed as remaining unbound target protein level at 1000 nM by Kinomescan method relative to control
[4] = target: Mitogen-activated protein kinase 14 (Homo sapiens) (UniProt Q16539); assay: Binding affinity to wild-type human full length p38-alpha (M1 to S360 residues) expressed in bacterial expression system assessed as remaining unbound target protein level at 1000 nM by Kinomescan method relative to control
Procedure, shortened: (§2)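 Profiled in a KINOMEscan binding panel with the inhibitor at a single concentration of 1 μM. Binding to each kinase was read out as percent of control, relative to a DMSO control. Strong binders were defined as those with a percent control value below 1.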

[5] = system: Receptor-type tyrosine-protein kinase FLT3 (Homo sapiens), P36888 [K663Q]; assay: Binding affinity to human partial length FLT3 K663Q mutant (V592 to Y969 residues) expressed in bacterial expression system assessed as remaining unbound target protein level at 1000 nM by Kinomescan method relative to control
Procedure, shortened: (§3)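 KINOMEscan competition-binding profiling across the panel of 468 kinases and mutants, with inhibitor tested at 1 μM. Binding is expressed as percent of control, with DMSO as the reference control.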

[6] = target: 3-phosphoinositide-dependent protein kinase 1 (Homo sapiens) (UniProt O15530); assay: Binding affinity to wild-type human full length PDPK1 (M1 to Q556 residues) expressed in bacterial expression system assessed as remaining unbound target protein level at 1000 nM by Kinomescan method relative to control; procedure, shortened: as §2
[7] = target: Calcium/calmodulin-dependent protein kinase type 1 (Homo sapiens) (UniProt Q14012); assay: Binding affinity to wild-type human full length CAMK1 (M1 to L370 residues) expressed in bacterial expression system assessed as remaining unbound target protein level at 1000 nM by Kinomescan method relative to control; procedure, shortened: as §1
[8] = target: Insulin receptor (Homo sapiens) (UniProt P06213); assay: Binding affinity to wild-type human partial length INSR (P997 to E1318 residues) expressed in mammalian expression system assessed as remaining unbound target protein level at 1000 nM by Kinomescan method relative to control
Procedure, shortened: (§4)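 KINOMEscan binding panel of 468 kinases/mutants. Inhibitor was tested at a single concentration of 1 μM. Binding is reported as percent of control, defined relative to a DMSO control.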

[9] = target: Serine/threonine-protein kinase 33 (Homo sapiens) (UniProt Q9BYT3); assay: Binding affinity to wild-type human full length STK33 (M1 to L514 residues) expressed in bacterial expression system assessed as remaining unbound target protein level at 1000 nM by Kinomescan method relative to control; procedure, shortened: as §2
CDK8/Cyclin C = CDK8/Cyclin C (Homo sapiens, UniProt P49336); assay: Inhibition of recombinant full length His-tagged human CDK8/CyclinC expressed in baculovirus expression system
[10] = target: Serine/threonine-protein kinase MARK1 (Homo sapiens) (UniProt Q9P0L2); assay: Binding affinity to wild-type human partial length MARK1 (Q30 to T341 residues) expressed in bacterial expression system assessed as remaining unbound target protein level at 1000 nM by Kinomescan method relative to control; procedure, shortened: as §4
[11] = target: Cyclin-dependent kinase 11B (Homo sapiens, UniProt P21127); assay: Binding affinity to wild-type human partial length CDK11 (M1 to N360 residues) expressed in bacterial expression system assessed as […] at 1000 nM after 1 hr by Kinomescan method relative to control
[12] = target: Rhodopsin kinase GRK1 (Homo sapiens) (UniProt Q15835); assay: Binding affinity to wild-type human full length GRK1 (M1 to S563 residues) expressed in mammalian expression system assessed as remaining unbound target protein level at 1000 nM by Kinomescan method relative to control
Procedure, shortened: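 KINOMEscan competition binding panel run at 1 μM inhibitor; binding reported as percent of DMSO control (remaining target bound versus vehicle).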

Homo sapiens = species: Homo sapiens; assay: Selectivity ratio of IC50 for recombinant GST-tagged inactive state of human CDK11 to IC50 for recombinant full length His-tagged human CDK9/CyclinT1
[13] = target: Tyrosine-protein kinase ABL1 (Homo sapiens) (UniProt P00519); assay: Binding affinity to wild-type human non-phosphorylated ABL1 (S229 to K512 residues) expressed in mammalian expression system assessed as remaining unbound target protein level at 1000 nM by Kinomescan method relative to control; procedure, shortened: as §2
[14] = system: Phosphatidylinositol 4,5-bisphosphate 3-kinase catalytic subunit alpha isoform (Homo sapiens), P42336 [H1047L]; assay: Binding affinity to human partial length PIK3CA H1047L mutant (R108 to N1068 residues) expressed in mammalian expression system assessed as remaining unbound target protein level at 1000 nM by Kinomescan method relative to control; procedure, shortened: as §3
[15] = target: Ephrin type-A receptor 8 (Homo sapiens) (UniProt P29322); assay: Binding affinity to wild-type human partial length EPHA8 (Q608 to C920 residues) expressed in bacterial expression system assessed as remaining unbound target protein level at 1000 nM by Kinomescan method relative to control
[16] = Half life in mouse at 3 mg/kg, iv by LC-MS/MS analysis; format: ADME, organism-based; settings: in vivo
[17] = target: Mitogen-activated protein kinase kinase kinase kinase 3 (Homo sapiens) (UniProt Q8IVH8); assay: Binding affinity to wild-type human partial length MAP4K3 (M1 to D301 residues) expressed in bacterial expression system assessed as remaining unbound target protein level at 1000 nM by Kinomescan method relative to control
[18] = target: Phosphatidylinositol 4-phosphate 5-kinase type-1 alpha (Homo sapiens) (UniProt Q99755); assay: Binding affinity to wild-type human full length PIP5K1A (M1 to H562 residues) expressed in bacterial expression system assessed as remaining unbound target protein level at 1000 nM by Kinomescan method relative to control; procedure, shortened: as §2

CDK8/Cyclin C, sequence (P49336 whole entry, the tested form may be a part): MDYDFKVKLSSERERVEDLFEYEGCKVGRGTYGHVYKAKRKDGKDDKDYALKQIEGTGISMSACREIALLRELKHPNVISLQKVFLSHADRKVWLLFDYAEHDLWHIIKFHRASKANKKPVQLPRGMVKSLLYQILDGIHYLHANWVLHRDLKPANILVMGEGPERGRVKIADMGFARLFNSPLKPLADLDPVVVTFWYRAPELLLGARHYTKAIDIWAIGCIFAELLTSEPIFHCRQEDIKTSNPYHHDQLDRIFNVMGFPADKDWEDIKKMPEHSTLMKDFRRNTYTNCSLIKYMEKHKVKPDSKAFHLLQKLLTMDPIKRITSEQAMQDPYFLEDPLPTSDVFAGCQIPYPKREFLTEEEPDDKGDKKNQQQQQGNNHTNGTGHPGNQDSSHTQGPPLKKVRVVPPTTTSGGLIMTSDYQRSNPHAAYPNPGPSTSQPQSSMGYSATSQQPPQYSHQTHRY
CDK8/Cyclin C, sequence (P24863 whole entry, further chain, the tested form may be a part): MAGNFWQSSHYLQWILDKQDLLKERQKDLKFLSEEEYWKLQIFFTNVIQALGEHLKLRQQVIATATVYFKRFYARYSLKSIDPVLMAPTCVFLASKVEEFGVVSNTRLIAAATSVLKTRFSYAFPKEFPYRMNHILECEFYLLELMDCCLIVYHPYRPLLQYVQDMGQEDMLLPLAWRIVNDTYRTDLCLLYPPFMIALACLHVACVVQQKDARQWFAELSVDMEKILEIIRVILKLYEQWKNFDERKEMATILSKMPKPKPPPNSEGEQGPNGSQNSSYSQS
Serine/threonine-protein kinase 33 (Homo sapiens), sequence (Q9BYT3 whole entry, looked up, the tested form may be a part): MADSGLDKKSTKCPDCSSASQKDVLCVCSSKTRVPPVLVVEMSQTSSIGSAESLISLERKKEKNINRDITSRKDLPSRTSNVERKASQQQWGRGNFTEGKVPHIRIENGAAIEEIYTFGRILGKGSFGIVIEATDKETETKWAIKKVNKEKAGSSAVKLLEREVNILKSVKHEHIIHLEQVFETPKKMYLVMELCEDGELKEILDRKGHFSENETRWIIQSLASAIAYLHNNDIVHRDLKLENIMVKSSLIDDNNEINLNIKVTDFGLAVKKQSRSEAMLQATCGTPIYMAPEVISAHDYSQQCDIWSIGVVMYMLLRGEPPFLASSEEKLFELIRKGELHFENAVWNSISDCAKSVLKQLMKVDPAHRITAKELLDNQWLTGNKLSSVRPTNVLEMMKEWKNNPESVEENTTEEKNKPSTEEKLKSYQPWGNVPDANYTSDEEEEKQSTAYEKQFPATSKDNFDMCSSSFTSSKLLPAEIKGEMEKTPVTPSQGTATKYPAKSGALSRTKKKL
Wee1-like protein kinase 2 (Homo sapiens), sequence (P0C1S8 whole entry, looked up, the tested form may be a part): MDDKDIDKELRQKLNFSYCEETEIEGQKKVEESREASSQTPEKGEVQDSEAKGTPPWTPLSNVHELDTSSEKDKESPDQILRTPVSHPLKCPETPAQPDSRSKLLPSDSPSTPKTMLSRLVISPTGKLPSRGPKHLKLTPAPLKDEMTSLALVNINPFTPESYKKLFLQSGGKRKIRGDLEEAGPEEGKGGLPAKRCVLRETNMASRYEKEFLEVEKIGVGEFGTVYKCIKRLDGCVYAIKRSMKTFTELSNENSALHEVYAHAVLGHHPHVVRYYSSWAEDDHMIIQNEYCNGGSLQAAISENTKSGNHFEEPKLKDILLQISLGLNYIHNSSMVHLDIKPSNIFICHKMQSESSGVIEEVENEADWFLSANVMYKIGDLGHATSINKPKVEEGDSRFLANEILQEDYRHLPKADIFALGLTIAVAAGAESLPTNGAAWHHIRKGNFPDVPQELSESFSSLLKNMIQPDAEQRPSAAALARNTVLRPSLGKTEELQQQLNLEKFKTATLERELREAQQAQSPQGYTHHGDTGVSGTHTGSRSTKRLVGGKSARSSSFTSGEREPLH
Mitogen-activated protein kinase 14 (Homo sapiens), sequence (Q16539 whole entry, the tested form may be a part): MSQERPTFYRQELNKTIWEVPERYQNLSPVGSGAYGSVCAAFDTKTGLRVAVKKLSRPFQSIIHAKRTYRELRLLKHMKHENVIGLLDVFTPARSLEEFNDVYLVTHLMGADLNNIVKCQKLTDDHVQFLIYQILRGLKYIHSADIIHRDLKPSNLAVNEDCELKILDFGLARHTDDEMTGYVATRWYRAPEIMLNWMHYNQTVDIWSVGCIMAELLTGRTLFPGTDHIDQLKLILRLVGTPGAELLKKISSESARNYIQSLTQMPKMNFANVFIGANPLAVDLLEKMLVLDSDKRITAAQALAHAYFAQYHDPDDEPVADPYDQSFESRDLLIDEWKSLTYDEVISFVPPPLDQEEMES
Tyrosine-protein kinase ABL1 (Homo sapiens), sequence (P00519 whole entry, the tested form may be a part, canonical isoform): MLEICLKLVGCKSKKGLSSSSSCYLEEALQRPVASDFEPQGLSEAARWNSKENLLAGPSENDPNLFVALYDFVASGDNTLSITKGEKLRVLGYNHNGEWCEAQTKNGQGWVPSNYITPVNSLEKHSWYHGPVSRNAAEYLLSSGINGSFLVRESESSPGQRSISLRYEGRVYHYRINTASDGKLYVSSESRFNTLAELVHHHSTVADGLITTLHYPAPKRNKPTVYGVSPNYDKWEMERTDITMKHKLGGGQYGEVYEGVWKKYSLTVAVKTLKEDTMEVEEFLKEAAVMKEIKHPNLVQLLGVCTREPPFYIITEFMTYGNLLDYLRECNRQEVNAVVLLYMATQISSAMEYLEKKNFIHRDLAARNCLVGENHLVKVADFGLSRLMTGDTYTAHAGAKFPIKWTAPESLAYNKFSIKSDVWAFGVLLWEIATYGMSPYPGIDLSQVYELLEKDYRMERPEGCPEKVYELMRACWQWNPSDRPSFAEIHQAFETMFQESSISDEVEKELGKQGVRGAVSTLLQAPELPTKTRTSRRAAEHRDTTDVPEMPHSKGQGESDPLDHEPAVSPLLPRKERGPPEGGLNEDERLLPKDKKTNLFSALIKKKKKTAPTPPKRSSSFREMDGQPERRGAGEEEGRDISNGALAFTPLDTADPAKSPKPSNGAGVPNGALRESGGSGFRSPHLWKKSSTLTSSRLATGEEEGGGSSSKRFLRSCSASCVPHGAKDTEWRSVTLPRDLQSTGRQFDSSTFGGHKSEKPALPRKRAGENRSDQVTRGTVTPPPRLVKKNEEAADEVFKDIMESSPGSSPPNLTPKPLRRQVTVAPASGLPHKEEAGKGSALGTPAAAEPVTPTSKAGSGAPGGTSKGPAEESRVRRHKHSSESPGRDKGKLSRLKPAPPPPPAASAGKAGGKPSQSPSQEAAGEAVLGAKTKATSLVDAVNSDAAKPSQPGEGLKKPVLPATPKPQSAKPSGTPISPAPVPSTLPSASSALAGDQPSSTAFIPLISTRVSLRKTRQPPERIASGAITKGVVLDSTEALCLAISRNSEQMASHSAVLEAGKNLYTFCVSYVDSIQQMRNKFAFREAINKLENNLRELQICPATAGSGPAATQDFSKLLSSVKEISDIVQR
Calcium/calmodulin-dependent protein kinase type 1 (Homo sapiens), sequence (Q14012 whole entry, looked up, the tested form may be a part): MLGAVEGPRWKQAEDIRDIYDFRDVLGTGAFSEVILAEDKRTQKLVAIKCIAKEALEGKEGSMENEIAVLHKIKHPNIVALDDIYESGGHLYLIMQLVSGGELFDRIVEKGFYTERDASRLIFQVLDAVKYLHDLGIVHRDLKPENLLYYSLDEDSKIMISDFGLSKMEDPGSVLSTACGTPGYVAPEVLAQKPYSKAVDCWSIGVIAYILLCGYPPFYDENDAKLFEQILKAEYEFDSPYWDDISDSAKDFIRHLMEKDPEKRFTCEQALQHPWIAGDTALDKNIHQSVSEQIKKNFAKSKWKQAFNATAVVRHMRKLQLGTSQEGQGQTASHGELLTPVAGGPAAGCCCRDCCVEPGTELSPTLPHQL
Aurora kinase C (Homo sapiens), sequence (Q9UQB9 whole entry, the tested form may be a part): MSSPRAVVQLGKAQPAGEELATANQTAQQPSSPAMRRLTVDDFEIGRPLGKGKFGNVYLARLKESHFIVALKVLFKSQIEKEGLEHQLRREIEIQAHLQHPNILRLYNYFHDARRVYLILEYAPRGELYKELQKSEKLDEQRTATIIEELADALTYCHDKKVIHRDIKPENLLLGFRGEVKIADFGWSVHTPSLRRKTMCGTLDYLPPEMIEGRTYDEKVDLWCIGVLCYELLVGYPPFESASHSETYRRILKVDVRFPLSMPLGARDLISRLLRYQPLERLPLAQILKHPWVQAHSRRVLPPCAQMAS
Ephrin type-A receptor 8 (Homo sapiens), sequence (P29322 whole entry, the tested form may be a part): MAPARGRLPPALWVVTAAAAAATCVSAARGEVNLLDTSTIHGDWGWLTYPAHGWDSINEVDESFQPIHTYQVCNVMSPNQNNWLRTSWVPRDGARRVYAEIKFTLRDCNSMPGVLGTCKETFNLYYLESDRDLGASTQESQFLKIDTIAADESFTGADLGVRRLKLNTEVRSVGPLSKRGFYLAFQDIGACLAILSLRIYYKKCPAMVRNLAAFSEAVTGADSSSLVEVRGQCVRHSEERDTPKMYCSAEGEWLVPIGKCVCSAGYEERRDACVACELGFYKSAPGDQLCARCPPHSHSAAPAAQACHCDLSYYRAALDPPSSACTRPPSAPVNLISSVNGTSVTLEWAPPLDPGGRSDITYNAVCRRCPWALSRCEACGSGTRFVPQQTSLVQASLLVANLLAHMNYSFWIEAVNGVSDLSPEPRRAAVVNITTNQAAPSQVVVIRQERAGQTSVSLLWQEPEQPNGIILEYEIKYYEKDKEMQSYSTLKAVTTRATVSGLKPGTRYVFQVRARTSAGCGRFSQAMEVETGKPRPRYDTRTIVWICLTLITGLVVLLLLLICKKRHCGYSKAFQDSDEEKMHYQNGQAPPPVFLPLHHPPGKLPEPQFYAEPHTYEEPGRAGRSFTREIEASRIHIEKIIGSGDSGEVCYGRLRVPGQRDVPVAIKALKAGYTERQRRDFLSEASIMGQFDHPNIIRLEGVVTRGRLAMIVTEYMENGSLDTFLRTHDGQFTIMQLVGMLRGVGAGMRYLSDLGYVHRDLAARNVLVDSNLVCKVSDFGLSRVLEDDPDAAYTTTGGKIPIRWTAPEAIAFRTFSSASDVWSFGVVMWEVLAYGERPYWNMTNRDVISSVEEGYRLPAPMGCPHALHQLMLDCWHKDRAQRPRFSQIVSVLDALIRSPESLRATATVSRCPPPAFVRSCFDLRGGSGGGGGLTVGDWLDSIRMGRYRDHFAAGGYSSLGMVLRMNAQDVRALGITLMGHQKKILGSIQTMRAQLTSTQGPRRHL

With `COCCN[C@H]1CC[C@H](Nc2cc(-c3csc(NCC4(C#N)CCOCC4)n3)c(Cl)cn2)CC1` the Activity [1] was 88%, the GI50 (A-431) was 19 nM and the Activity [2] was 100%. It also gave an Activity [3] of 100%, an Activity [4] of 98% and an Activity [5] of 97%. For the same compound, the Activity [6] was 92%, the Activity [7] was 89% and the Activity [8] was 94%. It also gave an Activity [9] of 78%, an IC50 (CDK8/Cyclin C) of over 10 µM and an Activity [10] of 91%. It also gave an Activity [11] of 100%, an Activity [12] of 84% and a Ratio IC50 (Homo sapiens) of over 1000. The Activity [13] was 100%, the Activity [14] was 100% and the Activity [15] was 92%. The half-life [16] was 103 min, the Activity [17] was 100% and the Activity [18] was 100%.
